Assay results as given in ChEMBL document CHEMBL1146375, “Synthetic studies on novel benzimidazolopeptides with antimicrobial, cytotoxic and anthelmintic potential” (2007).
Values after ≈ are worked out from the molar mass of the structure shown.

Test system: Bacillus subtilis
Assay: Antibacterial activity against Bacillus subtilis NCIM 2063 after 18 hrs by disc diffusion method
Assay type: functional
Settings: not given
Outline: (§1)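 Modified Kirby-Bauer disc diffusion. Plates inoculated with spore suspension (about 6 × 10⁴ spores mL^-1). Sterile 6 mm paper discs carried test samples at 10 mg mL^-1; ciprofloxacin disc as reference, DMF disc as negative control. Plates held 18 h at 37 °C. Inhibition zone diameters (mm) averaged over triplicate sets.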

SMILES | inhibition zone (IZ) [mm]
COC(=O)CNC(=O)CNC(=O)c1cc(-c2nc3ccc([N+](=O)[O-])cc3[nH]2)ccc1O | 9
COC(=O)[C@H](CCCNC(=N)N[N+](=O)[O-])NC(=O)c1cc(-c2nc3ccc([N+](=O)[O-])cc3[nH]2)ccc1O | 13

Test system: Staphylococcus aureus
Assay: Antibacterial activity against Staphylococcus aureus NCIM 2079 after 18 hrs by disc diffusion method
Assay type: functional
Settings: not given
Outline: as §1

SMILES | inhibition zone (IZ) [mm]
COC(=O)CNC(=O)CNC(=O)c1cc(-c2nc3ccc([N+](=O)[O-])cc3[nH]2)ccc1O | 9
COC(=O)[C@H](CCCNC(=N)N[N+](=O)[O-])NC(=O)c1cc(-c2nc3ccc([N+](=O)[O-])cc3[nH]2)ccc1O | 10

Test system: Pseudomonas aeruginosa
Assay: Antibacterial activity against Pseudomonas aeruginosa NCIM 2034 after 18 hrs by disc diffusion method
Assay type: functional
Settings: not given
Outline: as §1

SMILES | inhibition zone (IZ) [mm]
COC(=O)CNC(=O)CNC(=O)c1cc(-c2nc3ccc([N+](=O)[O-])cc3[nH]2)ccc1O | 22
COC(=O)[C@H](CCCNC(=N)N[N+](=O)[O-])NC(=O)c1cc(-c2nc3ccc([N+](=O)[O-])cc3[nH]2)ccc1O | 19

Test system: Escherichia coli
Assay: Antibacterial activity against Escherichia coli NCIM 2065 after 18 hrs by disc diffusion method
Assay type: functional
Settings: not given
Outline: as §1

SMILES | inhibition zone (IZ) [mm]
COC(=O)CNC(=O)CNC(=O)c1cc(-c2nc3ccc([N+](=O)[O-])cc3[nH]2)ccc1O | 16
COC(=O)[C@H](CCCNC(=N)N[N+](=O)[O-])NC(=O)c1cc(-c2nc3ccc([N+](=O)[O-])cc3[nH]2)ccc1O | 15

Test system: Candida albicans
Assay: Antifungal activity against Candida albicans MUCC 29 after 48 hrs by disc diffusion method
Assay type: functional
Settings: not given
Outline: (§2)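 Agar well diffusion on plates inoculated with spore suspension in normal saline from cultures on Sabouraud's broth. Wells punched and loaded with test samples or griseofulvin at 10 mg mL^-1, with DMSO as negative control. Incubated 48 h at 37 °C.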

SMILES | inhibition zone (IZ) [mm]
COC(=O)CNC(=O)CNC(=O)c1cc(-c2nc3ccc([N+](=O)[O-])cc3[nH]2)ccc1O | 18
COC(=O)[C@H](CCCNC(=N)N[N+](=O)[O-])NC(=O)c1cc(-c2nc3ccc([N+](=O)[O-])cc3[nH]2)ccc1O | 15

Test system: Microsporum audouinii
Assay: Antifungal activity against Microsporum audouinii MUCC 545 after 48 hrs by disc diffusion method
Assay type: functional
Settings: not given
Outline: as §2

SMILES | inhibition zone (IZ) [mm]
COC(=O)CNC(=O)CNC(=O)c1cc(-c2nc3ccc([N+](=O)[O-])cc3[nH]2)ccc1O | 13
COC(=O)[C@H](CCCNC(=N)N[N+](=O)[O-])NC(=O)c1cc(-c2nc3ccc([N+](=O)[O-])cc3[nH]2)ccc1O | 13

Test system: Trichophyton benhamiae
Assay: Antifungal activity against Trichophyton mentagrophytes MUCC 665 after 48 hrs by disc diffusion method
Assay type: functional, Arthroderma benhamiae
Settings: not given
Outline: as §2

SMILES | inhibition zone (IZ) [mm]
COC(=O)CNC(=O)CNC(=O)c1cc(-c2nc3ccc([N+](=O)[O-])cc3[nH]2)ccc1O | 15
COC(=O)[C@H](CCCNC(=N)N[N+](=O)[O-])NC(=O)c1cc(-c2nc3ccc([N+](=O)[O-])cc3[nH]2)ccc1O | 15

Test system: Aspergillus niger
Assay: Antifungal activity against Aspergillus niger MUCC 177 after 48 hrs by disc diffusion method
Assay type: functional
Settings: not given
Outline: as §2

SMILES | inhibition zone (IZ) [mm]
COC(=O)CNC(=O)CNC(=O)c1cc(-c2nc3ccc([N+](=O)[O-])cc3[nH]2)ccc1O | 17
COC(=O)[C@H](CCCNC(=N)N[N+](=O)[O-])NC(=O)c1cc(-c2nc3ccc([N+](=O)[O-])cc3[nH]2)ccc1O | 18

Test system: Bacillus subtilis
Assay: Antibacterial activity against Bacillus subtilis NCIM 2063 after 18 hrs by tube dilution method
Assay type: functional
Settings: NCIM 2063, 18 h
Outline: (§3)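 Tube dilution MIC. Stock diluted in sterile broth to seven concentrations from 200 to 3.1 […]. Each tube inoculated with one loopful of test bacterium and incubated 18 h at 37 °C. MIC read from presence or absence of growth.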

SMILES | MIC [µg/mL]
COC(=O)CNC(=O)CNC(=O)c1cc(-c2nc3ccc([N+](=O)[O-])cc3[nH]2)ccc1O | 25 (≈ 58.5 µM)
COC(=O)[C@H](CCCNC(=N)N[N+](=O)[O-])NC(=O)c1cc(-c2nc3ccc([N+](=O)[O-])cc3[nH]2)ccc1O | 6 (≈ 11.7 µM)

Test system: Staphylococcus aureus
Assay: Antibacterial activity against Staphylococcus aureus NCIM 2079 after 18 hrs by tube dilution method
Assay type: functional
Settings: NCIM 2079, 18 h
Outline: as §3

SMILES | MIC [µg/mL]
COC(=O)CNC(=O)CNC(=O)c1cc(-c2nc3ccc([N+](=O)[O-])cc3[nH]2)ccc1O | 12.5 (≈ 29.2 µM)
COC(=O)[C@H](CCCNC(=N)N[N+](=O)[O-])NC(=O)c1cc(-c2nc3ccc([N+](=O)[O-])cc3[nH]2)ccc1O | 25 (≈ 48.6 µM)

Test system: Pseudomonas aeruginosa
Assay: Antibacterial activity against Pseudomonas aeruginosa NCIM 2034 after 18 hrs by tube dilution method
Assay type: functional
Settings: NCIM 2034, 18 h
Outline: as §3

SMILES | MIC [µg/mL]
COC(=O)CNC(=O)CNC(=O)c1cc(-c2nc3ccc([N+](=O)[O-])cc3[nH]2)ccc1O | 6 (≈ 14 µM)
COC(=O)[C@H](CCCNC(=N)N[N+](=O)[O-])NC(=O)c1cc(-c2nc3ccc([N+](=O)[O-])cc3[nH]2)ccc1O | 6 (≈ 11.7 µM)

Test system: Escherichia coli
Assay: Antibacterial activity against Escherichia coli NCIM 2065 after 18 hrs by tube dilution method
Assay type: functional
Settings: NCIM 2065, 18 h

SMILES | MIC [µg/mL]
COC(=O)CNC(=O)CNC(=O)c1cc(-c2nc3ccc([N+](=O)[O-])cc3[nH]2)ccc1O | 12.5 (≈ 29.2 µM)
COC(=O)[C@H](CCCNC(=N)N[N+](=O)[O-])NC(=O)c1cc(-c2nc3ccc([N+](=O)[O-])cc3[nH]2)ccc1O | 12.5 (≈ 24.3 µM)

Test system: Candida albicans
Assay: Antifungal activity against Candida albicans MUCC 29 after 48 hrs by tube dilution method
Assay type: functional
Settings: not given
Outline: (§4)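 Tube dilution MIC as for bacteria (seven concentrations, 200–3.1 […]), with DMSO in place of DMF. Tubes inoculated with fungal culture and incubated 48 h at 37 °C. MIC read from presence or absence of growth.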

SMILES | MIC [µg/mL]
COC(=O)CNC(=O)CNC(=O)c1cc(-c2nc3ccc([N+](=O)[O-])cc3[nH]2)ccc1O | 6 (≈ 14 µM)
COC(=O)[C@H](CCCNC(=N)N[N+](=O)[O-])NC(=O)c1cc(-c2nc3ccc([N+](=O)[O-])cc3[nH]2)ccc1O | 12.5 (≈ 24.3 µM)

Test system: Microsporum audouinii
Assay: Antifungal activity against Microsporum audouinii MUCC 545 after 48 hrs by tube dilution method
Assay type: functional
Settings: not given
Outline: as §4

SMILES | MIC [µg/mL]
COC(=O)CNC(=O)CNC(=O)c1cc(-c2nc3ccc([N+](=O)[O-])cc3[nH]2)ccc1O | 6 (≈ 14 µM)
COC(=O)[C@H](CCCNC(=N)N[N+](=O)[O-])NC(=O)c1cc(-c2nc3ccc([N+](=O)[O-])cc3[nH]2)ccc1O | 6 (≈ 11.7 µM)

Test system: Trichophyton benhamiae
Assay: Antifungal activity against Trichophyton mentagrophytes MUCC 665 after 48 hrs by tube dilution method
Assay type: functional, Arthroderma benhamiae
Settings: not given
Outline: as §4

SMILES | MIC [µg/mL]
COC(=O)CNC(=O)CNC(=O)c1cc(-c2nc3ccc([N+](=O)[O-])cc3[nH]2)ccc1O | 6 (≈ 14 µM)
COC(=O)[C@H](CCCNC(=N)N[N+](=O)[O-])NC(=O)c1cc(-c2nc3ccc([N+](=O)[O-])cc3[nH]2)ccc1O | 6 (≈ 11.7 µM)

Test system: Eudrilus
Assay: Anthelmintic activity against Eudrilus sp. assessed as mean paralyzing time
Assay type: functional
Settings: not given
Outline: (§5)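 Earthworms exposed to test suspensions at 2 mg mL^-1 (0.2% w/v), made by triturating compound with Tween 80 (0.5%) and distilled water, then mechanically stirred 30 min. Mebendazole suspension prepared alike as reference. Paralysis and death times recorded; death confirmed by no movement in 50 °C water. Means from triplicate sets.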

SMILES | Time [min]
COC(=O)CNC(=O)CNC(=O)c1cc(-c2nc3ccc([N+](=O)[O-])cc3[nH]2)ccc1O | 25.74
COC(=O)[C@H](CCCNC(=N)N[N+](=O)[O-])NC(=O)c1cc(-c2nc3ccc([N+](=O)[O-])cc3[nH]2)ccc1O | 17.98

Test system: Eudrilus
Assay: Anthelmintic activity against Eudrilus sp. assessed as mean death time
Assay type: functional
Settings: not given
Outline: (§6)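 Earthworms exposed to test suspensions at 2 mg mL−1, prepared by triturating compound with Tween 80 (0.5%) and distilled water, stirring 30 min, then diluting to 0.2% w/v. Mebendazole suspension was made the same way. Death was confirmed by moving worms into 50 °C warm water and looking for movement. Mean death time (min) taken from triplicate sets.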

SMILES | Time [min]
COC(=O)CNC(=O)CNC(=O)c1cc(-c2nc3ccc([N+](=O)[O-])cc3[nH]2)ccc1O | 36.77
COC(=O)[C@H](CCCNC(=N)N[N+](=O)[O-])NC(=O)c1cc(-c2nc3ccc([N+](=O)[O-])cc3[nH]2)ccc1O | 28.27

Test system: not listed separately
Assay: Anthelmintic activity against Megascoplex konkanensis ICARBC 211 assessed as mean paralyzing time
Assay type: functional
Settings: not given
Outline: as §5

SMILES | TIME [h]
COC(=O)CNC(=O)CNC(=O)c1cc(-c2nc3ccc([N+](=O)[O-])cc3[nH]2)ccc1O | 0.461
COC(=O)[C@H](CCCNC(=N)N[N+](=O)[O-])NC(=O)c1cc(-c2nc3ccc([N+](=O)[O-])cc3[nH]2)ccc1O | 0.27

Test system: not listed separately
Assay: Anthelmintic activity against Megascoplex konkanensis ICARBC 211 assessed as mean death time
Assay type: functional
Settings: not given
Outline: as §5

SMILES | TIME [h]
COC(=O)CNC(=O)CNC(=O)c1cc(-c2nc3ccc([N+](=O)[O-])cc3[nH]2)ccc1O | 0.608
COC(=O)[C@H](CCCNC(=N)N[N+](=O)[O-])NC(=O)c1cc(-c2nc3ccc([N+](=O)[O-])cc3[nH]2)ccc1O | 0.426

Test system: Pontoscolex corethrurus
Assay: Anthelmintic activity against Pontoscolex corethrurus ICARBC 408 assessed as mean paralyzing time
Assay type: functional
Settings: not given
Outline: as §5

SMILES | Time [min]
COC(=O)CNC(=O)CNC(=O)c1cc(-c2nc3ccc([N+](=O)[O-])cc3[nH]2)ccc1O | 31.38
COC(=O)[C@H](CCCNC(=N)N[N+](=O)[O-])NC(=O)c1cc(-c2nc3ccc([N+](=O)[O-])cc3[nH]2)ccc1O | 20.65

Test system: Pontoscolex corethrurus
Assay: Anthelmintic activity against Pontoscolex corethrurus ICARBC 408 assessed as mean death time
Assay type: functional
Settings: not given
Outline: as §6

SMILES | Time [min]
COC(=O)CNC(=O)CNC(=O)c1cc(-c2nc3ccc([N+](=O)[O-])cc3[nH]2)ccc1O | 42.45
COC(=O)[C@H](CCCNC(=N)N[N+](=O)[O-])NC(=O)c1cc(-c2nc3ccc([N+](=O)[O-])cc3[nH]2)ccc1O | 32.22
